Reference: ChEMBL document CHEMBL4428026, “Discovery of New Monocarbonyl Ligustrazine-Curcumin Hybrids for Intervention of Drug-Sensitive and Drug-Resistant Lung Cancer” (J Med Chem, 2016)
Calls of active or inactive are those of the source. No cut-off for these calls is given here.

Tests used:
[1] = Antiproliferative activity against human LTEP-G2 cells after 72 hrs by MTT assay; assay type: functional, cell-based
Method in brief: (§1)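 Cells (A549, A549/DDP, SPC-A-1, LTEP-G-2, non-tumor bronchial epithelial HBE) were exposed in triplicate to vehicle or compound for 72 h. MTT (5 mg/mL in PBS) was then added for 4 h, formazan was dissolved in DMSO, and absorbance was read at 570 nm. IC50 values were derived from viability.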

[2] = Cytotoxicity against NHBE cells after 72 hrs by MTT assay; assay type: cell-based; conditions: Homo sapiens; method in brief: as §1
[3] = Antiproliferative activity against human SPC-A1 cells after 72 hrs by MTT assay; assay type: functional, cell-based; conditions: SPCA1, 72 h; method in brief: as §1
Thioredoxin reductase [4] = target: T1, Thioredoxin reductase (Homo sapiens, UniProt Q16881+Q9NNW7+Q86VQ6); experiment: Inhibition of thioredoxin reductase in human A549 cells by DTNB dye based microplate spectrophotometry; assay type: cell-based
Method in brief: (§2)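 A549 or A549/DDP cells were treated with varying compound concentrations for 24 h, then harvested, homogenized and centrifuged. Protein (50 µg) was reacted in triplicate with NADPH and DTNB in TE buffer at 37 °C for 1 h, and TNB was read at 412 nm. Activity was taken from a purified-TrxR standard curve, and IC50 was derived.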

Thioredoxin reductase [5] = target: T1, Thioredoxin reductase; experiment: Inhibition of thioredoxin reductase in human A549/CDDP cells by DTNB dye based microplate spectrophotometry; assay type: cell-based; method in brief: as §2
A549 [6] = experiment: Antiproliferative activity against human A549 cells after 72 hrs by MTT assay; assay type: functional, cell-based; conditions: A549, 72 h; method in brief: as §1
Thioredoxin reductase [7] = target: T1, Thioredoxin reductase; experiment: Inhibition of thioredoxin reductase (unknown origin) after 2 hrs by DTNB dye based microplate spectrophotometry; assay type: protein assay
Method in brief: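 NADPH-reduced TrxR (0.16 µM) was preincubated in triplicate with vehicle DMSO (0.1%, v/v) or varying compound concentrations for 2 h. It was then reacted with 2 mM DTNB and 200 µM NADPH for 3 min, and absorbance was read at 412 nm. IC50 was derived.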

A549/CDDP [8] = experiment: Antiproliferative activity against human A549/CDDP cells after 72 hrs by MTT assay; assay type: functional, cell-based; method in brief: as §1
A549/CDDP [9] = experiment: Induction of apoptosis in human A549/CDDP cells at 0.6 to 1.2 uM after 24 hrs by annexin V-FITC/propidium iodide staining-based flow cytometry; assay type: functional, cell-based
Method in brief: (§3)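 Cells were seeded at 1 × 10^5/well and treated 24 h with DMSO (1%) or compound. They were then washed in PBS, stained with FITC-Annexin V and propidium iodide, and apoptotic fractions were quantified by flow cytometry.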

A549 [10] = experiment: Induction of apoptosis in human A549 cells at 2.1 to 4.2 uM after 24 hrs by annexin V-FITC/propidium iodide staining-based flow cytometry; assay type: functional, cell-based; method in brief: as §3
[11] = target: ATP-dependent translocase ABCB1 (Homo sapiens, UniProt P08183); experiment: Inhibition of P-gp ATPase activity in human A549/CDDP cells at 200 uM by luminescence assay (reference value: 706683 +/- 23554 RLU); assay type: cell-based
Chain of ATP-dependent translocase ABCB1 (P08183 whole entry): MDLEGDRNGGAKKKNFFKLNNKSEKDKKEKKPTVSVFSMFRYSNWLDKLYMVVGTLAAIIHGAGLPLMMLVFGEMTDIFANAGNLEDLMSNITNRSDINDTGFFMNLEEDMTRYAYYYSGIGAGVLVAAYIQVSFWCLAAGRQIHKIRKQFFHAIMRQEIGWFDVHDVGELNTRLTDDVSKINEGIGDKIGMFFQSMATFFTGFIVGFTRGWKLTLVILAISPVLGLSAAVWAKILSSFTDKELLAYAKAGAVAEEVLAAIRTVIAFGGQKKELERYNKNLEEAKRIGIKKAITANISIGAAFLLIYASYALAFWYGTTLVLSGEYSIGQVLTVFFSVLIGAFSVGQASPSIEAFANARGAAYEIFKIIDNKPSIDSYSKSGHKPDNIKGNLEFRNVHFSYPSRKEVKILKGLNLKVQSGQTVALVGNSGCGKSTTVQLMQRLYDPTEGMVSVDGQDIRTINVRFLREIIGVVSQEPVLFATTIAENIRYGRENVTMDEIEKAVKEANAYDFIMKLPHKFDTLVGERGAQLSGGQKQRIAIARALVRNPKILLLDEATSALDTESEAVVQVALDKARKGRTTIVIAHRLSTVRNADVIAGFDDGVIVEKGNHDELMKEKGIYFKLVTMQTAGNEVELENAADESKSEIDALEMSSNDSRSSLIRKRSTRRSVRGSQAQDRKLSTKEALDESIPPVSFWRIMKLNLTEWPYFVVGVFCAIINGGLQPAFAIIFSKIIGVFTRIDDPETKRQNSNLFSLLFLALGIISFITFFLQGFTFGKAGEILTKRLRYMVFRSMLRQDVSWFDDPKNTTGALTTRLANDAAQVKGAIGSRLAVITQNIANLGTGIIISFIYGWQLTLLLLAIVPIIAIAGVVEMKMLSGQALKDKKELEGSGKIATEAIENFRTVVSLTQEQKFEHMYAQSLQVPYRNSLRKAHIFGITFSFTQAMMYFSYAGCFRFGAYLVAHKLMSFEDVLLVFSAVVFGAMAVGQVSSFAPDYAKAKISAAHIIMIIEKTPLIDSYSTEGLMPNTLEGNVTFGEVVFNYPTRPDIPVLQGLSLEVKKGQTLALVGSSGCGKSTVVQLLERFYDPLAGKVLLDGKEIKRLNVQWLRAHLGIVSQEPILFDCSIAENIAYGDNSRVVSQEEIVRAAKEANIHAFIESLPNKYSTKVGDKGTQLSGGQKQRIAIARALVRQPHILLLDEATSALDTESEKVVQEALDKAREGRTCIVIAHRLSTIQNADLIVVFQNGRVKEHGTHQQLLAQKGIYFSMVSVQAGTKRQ

Row | IC50 (A549 [6]) [µM] | IC50 (A549/CDDP [8]) [µM] | Molecule | other results
1 | 3.07 | 2.85 | COc1ccc(/C=C/C(=O)/C=C/c2nc(C)c(C)nc2C)c(OC)c1 | IC50 [1]: 5.91 µM; IC50 [2]: 20.8 µM; IC50 [3]: 6.32 µM; IC50 (Thioredoxin reductase [4]): 4.12 µM; IC50 (Thioredoxin reductase [5]): 4.26 µM; IC50 (Thioredoxin reductase [7]): 7.63 µM
2 | 7.1 | 11.8 | Cc1nc(C)c(/C=C/C(=O)/C=C/c2ccc3ccccc3c2)nc1C | –
3 | 2.85 | 2.19 | COc1cccc(/C=C/C(=O)/C=C/c2nc(C)c(C)nc2C)c1O | IC50 [1]: 5.01 µM; IC50 [2]: 17.6 µM; IC50 [3]: 5.71 µM; IC50 (Thioredoxin reductase [4]): 4.73 µM; IC50 (Thioredoxin reductase [5]): 4.64 µM; IC50 (Thioredoxin reductase [7]): 5.3 µM
4 | 3.3 | 3.44 | COc1cccc(/C=C/C(=O)/C=C/c2nc(C)c(C)nc2C)c1 | –
5 | 1.6 | 1 | COc1cc(/C=C/C(=O)/C=C/c2nc(C)c(C)nc2C)cc(OC)c1OC | IC50 [1]: 2.34 µM; IC50 [2]: 14.3 µM; IC50 [3]: 5.35 µM; IC50 (Thioredoxin reductase [4]): 2.36 µM; IC50 (Thioredoxin reductase [5]): 1.98 µM; IC50 (Thioredoxin reductase [7]): 3.06 µM
6 | > 200 | > 200 | Cc1nc(C)c(C)nc1C [LIGUSTRAZINE] | Activity (A549/CDDP [9]): Active; IC50 (Thioredoxin reductase [4]): > 200 µM; IC50 (Thioredoxin reductase [5]): > 200 µM; Activity (A549 [10]): Active; IC50 (Thioredoxin reductase [7]): > 200 µM
7 | 11.7 | 6.9 | Cc1nc(C)c(/C=C/C(=O)/C=C/c2ccc(C(F)(F)F)cc2)nc1C | –
8 | 15.8 | 7.49 | Cc1nc(C)c(/C=C/C(=O)/C=C/c2ccc(Cl)cc2)nc1C | –
9 | 9.6 | 7.9 | Cc1nc(C)c(/C=C/C(=O)/C=C/c2ccc([N+](=O)[O-])cc2)nc1C | –
10 | 4.3 | 3.7 | Cc1nc(C)c(/C=C/C(=O)/C=C/c2cccc(O)c2)nc1C | –
11 | 3.2 | 4.74 | COc1ccccc1/C=C/C(=O)/C=C/c1nc(C)c(C)nc1C | –
12 | 38.1 | 32.4 | COc1cc(/C=C/C(=O)CC(=O)/C=C/c2ccc(O)c(OC)c2)ccc1O [CURCUMIN] | Activity (A549/CDDP [9]): Active; IC50 (Thioredoxin reductase [4]): 40.56 µM; IC50 (Thioredoxin reductase [5]): 39.42 µM; Activity (A549 [10]): Active; IC50 (Thioredoxin reductase [7]): 41.42 µM
13 | – | – | SODIUM ORTHOVANAD | Activity [11]: 790447 RLU
14 | 3.5 | 3.61 | COc1ccc(/C=C/C(=O)/C=C/c2nc(C)c(C)nc2C)cc1 | –
15 | 4.3 | 3.99 | Cc1ccc(/C=C/C(=O)/C=C/c2nc(C)c(C)nc2C)cc1 | –
16 | 6.7 | 6.69 | Cc1nc(C)c(/C=C/C(=O)/C=C/c2cccc([N+](=O)[O-])c2)nc1C | –
17 | 4.5 | 5.2 | Cc1nc(C)c(/C=C/C(=O)/C=C/c2ccc3c(c2)OCO3)nc1C | –
18 | 3.79 | 2.44 | COc1ccc(/C=C/C(=O)/C=C/c2nc(C)c(C)nc2C)cc1OC | IC50 [1]: 4.36 µM; IC50 [2]: 16.2 µM; IC50 [3]: 5.42 µM; IC50 (Thioredoxin reductase [4]): 4.17 µM; IC50 (Thioredoxin reductase [5]): 4.22 µM; IC50 (Thioredoxin reductase [7]): 7.09 µM
19 | – | – | COc1ccc(CCN(C)CCCC(C#N)(c2ccc(OC)c(OC)c2)C(C)C)cc1OC (stereo not given) [VERAPAMIL] | Activity [11]: 641490 RLU
20 | 4.78 | 3.9 | Cc1nc(C)c(/C=C/C(=O)/C=C/c2ccccc2O)nc1C | –
21 | 12.3 | 11.9 | Cc1nc(C)c(/C=C/C(=O)/C=C/c2ccccc2)nc1C | –
22 | 5.9 | 7.44 | Cc1nc(C)c(/C=C/C(=O)/C=C/c2ccc(F)cc2)nc1C | –
23 | 17.3 | 6.39 | Cc1nc(C)c(/C=C/C(=O)/C=C/c2ccccc2[N+](=O)[O-])nc1C | –
24 | 4.01 | 4.79 | Cc1nc(C)c(/C=C/C(=O)/C=C/c2ccc(O)cc2)nc1C | –
